Results as given in ChEMBL document CHEMBL1153892 (Bioorg Med Chem, 2009).
Activity calls are given as the source filed them. The rule behind the calls is not given here.

Experiments:
[1] = biological target: T1, Dual specificity protein phosphatase 1 (Mus musculus, UniProt P28563); assay: Inhibition of histidine-tagged mouse MKP1 catalytic domain expressed in […]
T1 sequence (P28563 whole entry): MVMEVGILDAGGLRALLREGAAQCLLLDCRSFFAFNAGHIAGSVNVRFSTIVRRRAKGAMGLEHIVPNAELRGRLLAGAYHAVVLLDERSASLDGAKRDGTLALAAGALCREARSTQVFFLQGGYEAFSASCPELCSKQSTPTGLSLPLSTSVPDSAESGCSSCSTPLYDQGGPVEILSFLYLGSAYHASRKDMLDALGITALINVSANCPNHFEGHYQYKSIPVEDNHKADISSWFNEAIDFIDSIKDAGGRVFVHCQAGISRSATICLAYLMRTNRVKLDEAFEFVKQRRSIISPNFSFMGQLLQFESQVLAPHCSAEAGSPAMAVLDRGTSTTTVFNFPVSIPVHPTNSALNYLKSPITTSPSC

[2] = biological target: T2, M-phase inducer phosphatase 2 (Homo sapiens, UniProt P30305); assay: Inhibition of histidine-tagged human recombinant Cdc25B catalytic domain expressed in Escherichia coli
T2 sequence (P30305 whole entry): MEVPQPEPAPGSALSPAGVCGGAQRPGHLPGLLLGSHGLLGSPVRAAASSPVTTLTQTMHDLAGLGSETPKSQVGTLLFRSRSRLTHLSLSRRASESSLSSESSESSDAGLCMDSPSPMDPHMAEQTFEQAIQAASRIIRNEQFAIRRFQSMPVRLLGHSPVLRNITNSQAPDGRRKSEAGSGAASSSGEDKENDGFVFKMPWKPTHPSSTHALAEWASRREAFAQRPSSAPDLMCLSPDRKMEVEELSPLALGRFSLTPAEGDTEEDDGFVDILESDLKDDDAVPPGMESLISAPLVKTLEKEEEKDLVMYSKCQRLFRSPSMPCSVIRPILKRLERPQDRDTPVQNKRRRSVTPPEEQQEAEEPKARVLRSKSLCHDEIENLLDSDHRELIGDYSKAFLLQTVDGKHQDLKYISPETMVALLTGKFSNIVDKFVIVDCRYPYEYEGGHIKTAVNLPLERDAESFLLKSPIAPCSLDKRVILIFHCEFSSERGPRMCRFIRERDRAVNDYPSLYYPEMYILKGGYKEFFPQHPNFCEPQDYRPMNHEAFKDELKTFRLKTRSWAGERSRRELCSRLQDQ

[3] = system: A2780; assay: Antiproliferative activity against human A2780 cells after 2 days by alamar-blue assay; format: functional, cell-based; details: A2780, 48 h
[4] = biological target: T3, Dual specificity protein phosphatase 6 (Rattus norvegicus, UniProt Q64346); assay: Inhibition of histidine-tagged rat recombinant MKP3 catalytic domain expressed in Escherichia coli BL21(DE3)
T3 sequence (Q64346 whole entry): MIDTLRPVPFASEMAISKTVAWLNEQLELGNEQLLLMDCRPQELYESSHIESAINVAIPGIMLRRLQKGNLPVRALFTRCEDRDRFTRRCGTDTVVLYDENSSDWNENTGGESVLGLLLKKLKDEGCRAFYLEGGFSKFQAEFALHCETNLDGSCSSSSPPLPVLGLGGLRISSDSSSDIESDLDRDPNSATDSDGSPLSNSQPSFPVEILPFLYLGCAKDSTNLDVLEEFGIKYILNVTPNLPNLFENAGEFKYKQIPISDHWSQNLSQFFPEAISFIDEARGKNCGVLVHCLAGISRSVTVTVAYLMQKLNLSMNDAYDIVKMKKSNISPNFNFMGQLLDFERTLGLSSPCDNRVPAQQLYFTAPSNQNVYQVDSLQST
Outline: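 Recombinant MKP-3 was expressed from a bacterial plasmid. Phosphatase activity was read from O-methyl fluorescein phosphate hydrolysis in a 25 μL final mixture, incubated 20 or 60 min at ambient temperature. Product fluorescence was read at excitation 485 nm and emission 530 nm. IC50 came from at least six inhibitor concentrations.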

[5] = biological target: T2, M-phase inducer phosphatase 2; assay: Inhibition of histidine-tagged full length human Cdc25B expressed in Escherichia coli
Outline: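 His6-tagged full-length enzyme purified from E. coli on Ni-NTA resin. Substrate is O-methyl fluorescein phosphate. Buffer is 30 mM Tris pH 8.5, 75 mM NaCl, 1 mM EDTA, 0.033% BSA and 1 mM DTT (final). Incubation runs 20 or 60 min at ambient temperature. Fluorescence is read at ex 485 / em 530 nm. IC50 comes from at least six concentrations.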

[6] = system: A2780; assay: Antiproliferative activity against human A2780 cells assessed as growth inhibition after 2 days by microscopic analysis; format: functional, cell-based

SMILES	IC50 [1]	IC50 [2]	IC50 [3]	IC50 [4]	IC50 [5]	Activity [6]
O=C1C=C(NCCO)C(=O)c2ccccc21	> 50 µM	> 50 µM	64 µM	> 50 µM		
C[C@@]12CCCc3coc(c31)C(=O)c1cc3c(cc12)C(=O)C1=C(NCCS1(=O)=O)C3=O [ADOCIAQUINONE B]	1.1 µM	0.11 µM		1.53 µM	0.08 µM	
O=C1C=CC(=O)c2c(O)cccc21 [JUGLONE]	13 µM	1.98 µM	1.4 µM	12.4 µM		
O=C1C=CC(=O)C=C1 [BENZOQUINONE]	> 50 µM	> 50 µM	7.8 µM	> 50 µM		
CCOC1=CC(=O)C(=O)c2ccccc21	0.82 µM	0.27 µM	0.37 µM	1.35 µM		
O=C1C=CC(=O)c2ccccc21 [NAPHTHOQUINONE]	8.45 µM	2.76 µM	2.3 µM	19.8 µM		
O=C1C=CC(=O)c2c(O)ccc(O)c21 [NAPHTHAZALIN]	9.37 µM	1 µM		6.9 µM		
CC1=C(NCCO)C(=O)c2ccccc2C1=O	> 50 µM	> 50 µM		> 50 µM		Active
O=C1C2=C(C(=O)c3c(O)cccc31)S(=O)(=O)CCN2	33.8 µM	0.88 µM	2.1 µM	> 50 µM		
O=C1c2ccccc2C(=O)c2ccccc21 [ANTHRAQUINONE]	> 50 µM	9.51 µM		> 50 µM		
O=C1c2cc3c(cc2C(=O)C2OC12)CCCC3 (stereo not given)	> 50 µM	22.3 µM		49.9 µM		
O=C1C=CC(=O)c2cc3c(cc21)CCCC3	21.8 µM	9.53 µM		> 50 µM		
O=C1C2=C(C(=O)c3cc4c(cc31)CCCC4)S(=O)(=O)CCN2	38.7 µM	2.3 µM		> 50 µM		
O=C1C2=C(C(=O)c3ccccc31)S(=O)(=O)CCN2	17.8 µM	0.94 µM	4.3 µM	42.6 µM		
CC1=CC(=O)c2ccccc2C1=O [MENADIONE]	24 µM	3.38 µM	2.6 µM	20.5 µM		
